Test results as given in ChEMBL document CHEMBL1124929, “Indolo[2,1-a]isoquinolines. Syntheses, steroid hormone receptor binding affinities, and cytostatic activity” (1990).

Key:
[1] = target: Estrogen receptor (Bos taurus) (UniProt Q9XSB5+P49884); assay: Relative binding affinity(RBA) for 50% displacement of [3H]-estradiol from Estrogen receptor compared to 17-beta-estradiol; format: protein assay
Summary of the method: (§1)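 Receptor source was calf uterine cytosol (105000g supernatant, 3 mg/mL protein in assay). Buffers were Tris/EDTA pH 7.4, with NaN₃ for ER, molybdate/glycerol for AR, and sucrose for PR. Tracers were 1 nM [³H]estradiol, [³H]mibolerone or [³H]Org 2058. Incubation was at 0–4 °C for 16 h (ER) or 2 h (AR, PR), with 4–6 competitor concentrations. Nonspecific binding used 2 µM of the unlabeled hormone. Separation was by dextran-coated charcoal. RBA is the ratio of IC50 values for hormone and compound ×100, mean of two triplicate experiments.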

MCF7 [2] = assay: Effect on hormone-dependent MCF-7 human breast cancer cell proliferation at 1x10E-5 M; format: functional
Summary of the method: (§2)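 Cells were plated at about 2 × 10⁴ per well in six-well dishes. MCF-7 cells were grown in modified improved MEM with 5% NCS, switched to charcoal-treated NCS two weeks before the test, and exposed for 5 days with a re-dose on day 4. MDA-MB 231 cells were grown in McCoy 5a with 10% NCS and exposed for 2 days. Compounds were given 1 day after plating in 0.1% DMSO, with DMSO-matched controls. Read-out was cell number as % T/C, mean of three experiments with six dishes.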

MDA-MB-231 [3] = assay: Cytostatic effect on hormone-independent MDA-MB 231 human breast cancer cell proliferation at5x10E-6M; format: functional; summary of the method: as §2
MCF7 [4] = assay: Effect on [3H]-thymidine incorporation into MCF-7 human breast cancer cells at 1x10E-5 M; format: functional
Summary of the method: (§3)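 Cells were seeded at ~2 × 10⁴ per well, treated from the next day in 0.1% DMSO, with DMSO controls. MCF-7 cells were held in charcoal-stripped NCS for 2 weeks, treated for 5 days and re-dosed on day 4. MDA-MB 231 cells were grown in McCoy 5a/10% NCS and treated for 2 days. At the end, 1 µCi [³H]thymidine per well was added for 2 h. Result is % T/C, mean of three experiments × six dishes.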

[5] = target: T1, Androgen Receptor (Bos taurus) (UniProt Q5EM59); assay: Relative binding affinity(RBA) for 50% displacement of [3H]mibolerone from Androgen receptor compared to testorone; summary of the method: as §1
T1 sequence (whole entry): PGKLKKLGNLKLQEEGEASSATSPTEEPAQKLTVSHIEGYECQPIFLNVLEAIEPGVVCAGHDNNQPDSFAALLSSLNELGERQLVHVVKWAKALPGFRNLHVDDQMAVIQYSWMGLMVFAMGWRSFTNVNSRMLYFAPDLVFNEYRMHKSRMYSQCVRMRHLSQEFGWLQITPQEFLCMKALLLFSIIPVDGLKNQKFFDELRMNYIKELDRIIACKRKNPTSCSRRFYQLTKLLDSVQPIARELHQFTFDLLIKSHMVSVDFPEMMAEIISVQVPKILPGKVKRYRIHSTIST

Bos taurus = species: Bos taurus; assay: Relative binding affinity(RBA) as ratio of progesterone and compound required to displace [3H]-org 2058 binding to Progesterone receptor by 50%; summary of the method: as §1
MDA-MB-231 [6] = assay: Effect on [3H]thymidine incorporation into MDA-MB 231 human breast cancer cells at 5x10E-6M; format: functional; summary of the method: as §3
MDA-MB-231 [7] = assay: Effect on [3H]thymidine incorporation into MDA-MB 231 human breast cancer cells at 1x10E-5 M; format: functional; summary of the method: as §3
MCF7 [8] = assay: Effect on [3H]thymidine incorporation into MCF-7 human breast cancer cells at 1x10E-6M; format: functional; summary of the method: as §3
MDA-MB-231 [9] = assay: Effect on [3H]-thymidine incorporation into MDA-MB 231 human breast cancer cells at 1x10E-6M; format: functional; summary of the method: as §3
MCF7 [10] = assay: Effect on hormone-dependent MCF-7 human breast cancer cell proliferation at 1x10E-6M; format: functional; summary of the method: as §2
[11] = target: T2, Estrogen receptor (Mus musculus) (UniProt O08537+P19785); assay: (§4) Estrogenic activity in uterotrophic assay in immature mice at 2 ug subcutaneous dose; format: functional
Summary of the method: (§5)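 Immature female NMRI mice, 20 days old, in groups of 6-10, were dosed sc once daily for three consecutive days. Compounds were given in PEG/0.9% saline 1:1; vehicle controls were included. Animals were killed 24 h after the last dose. Uteri were fixed in Bouin solution and the effect was taken as uterine dry weight (mg)/body weight (g) ×100, given as mean ± SD.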

[12] = target: T2, Estrogen receptor (Mus musculus); assay: (§6) Estrogenic activity in uterotrophic assay in immature mice at 10.0 ug subcutaneous dose; format: functional; summary of the method: as §5
[13] = target: T2, Estrogen receptor (Mus musculus); assay: (§7) Estrogenic activity in uterotrophic assay in immature mice at 50.0 ug subcutaneous dose; format: functional; summary of the method: as §5
[14] = target: T2, Estrogen receptor (Mus musculus); assay: (§8) Estrogenic activity in uterotrophic assay in immature mice at 250 ug subcutaneous dose; format: functional; summary of the method: as §5
MCF7 [15] = assay: Effect on hormone-dependent MCF-7 human breast cancer cell proliferation at 5x10E-6M; format: functional; summary of the method: as §2
MDA-MB-231 [16] = assay: Cytostatic effect on hormone-independent MDA-MB 231 human breast cancer cell proliferation at 1x10E-5 M; format: functional; summary of the method: as §2
[17] = target: T2, Estrogen receptor (Mus musculus); assay: as §4; format: functional; summary of the method: as §5; remark: listed apart in the source
[18] = target: T2, Estrogen receptor (Mus musculus); assay: Inhibition of 0.4 ug estrone-stimulated uterine growth in mice at 50.0 ug subcutaneous dose; format: functional
Summary of the method: (§9)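 Immature 20-day-old female NMRI mice received sc injections on three consecutive days. Each injection held 0.4 µg estrone plus the compound in PEG/saline 1:1. […] Significance was tested by Mann-Whitney U test.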

MCF7 [19] = assay: Effect on [3H]thymidine incorporation into MCF-7 human breast cancer cells at 5x10E-6M; format: functional; summary of the method: as §3
[20] = target: T2, Estrogen receptor (Mus musculus); assay: Inhibition of 0.4 ug estrone-stimulated uterine growth in mice at 250 ug subcutaneous dose; format: functional; summary of the method: as §9
[21] = target: T2, Estrogen receptor (Mus musculus); assay: as §6; format: functional; summary of the method: as §5; remark: listed apart in the source
[22] = target: T2, Estrogen receptor (Mus musculus); assay: Inhibition of 0.4 ug estrone-stimulated uterine growth in mice at 10.0 ug subcutaneous dose; format: functional; summary of the method: as §9
MCF7 [23] = assay: Effect on [3H]thymidine incorporation into MCF-7 human breast cancer cells at 1x10E-5 M; format: functional; summary of the method: as §3
[24] = target: T2, Estrogen receptor (Mus musculus); assay: as §7; format: functional; summary of the method: as §5; remark: listed apart in the source
[25] = target: T2, Estrogen receptor (Mus musculus); assay: as §8; format: functional; summary of the method: as §5; remark: listed apart in the source

T2 sequence (O08537 whole entry, looked up): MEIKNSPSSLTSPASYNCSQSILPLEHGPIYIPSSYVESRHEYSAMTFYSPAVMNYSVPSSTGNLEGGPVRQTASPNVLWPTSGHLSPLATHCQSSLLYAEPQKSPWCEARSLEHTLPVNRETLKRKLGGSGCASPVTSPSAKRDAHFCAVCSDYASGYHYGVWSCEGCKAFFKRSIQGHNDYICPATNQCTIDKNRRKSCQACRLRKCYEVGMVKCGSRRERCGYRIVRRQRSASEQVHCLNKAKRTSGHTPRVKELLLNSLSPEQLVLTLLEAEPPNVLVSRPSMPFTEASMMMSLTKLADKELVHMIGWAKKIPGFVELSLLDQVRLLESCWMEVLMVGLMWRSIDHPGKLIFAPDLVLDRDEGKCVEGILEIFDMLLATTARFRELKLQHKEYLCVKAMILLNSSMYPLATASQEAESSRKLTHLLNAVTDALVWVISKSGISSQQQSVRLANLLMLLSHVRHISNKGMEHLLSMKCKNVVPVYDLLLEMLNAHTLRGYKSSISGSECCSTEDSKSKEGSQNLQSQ
T2 sequence (P19785 whole entry, looked up): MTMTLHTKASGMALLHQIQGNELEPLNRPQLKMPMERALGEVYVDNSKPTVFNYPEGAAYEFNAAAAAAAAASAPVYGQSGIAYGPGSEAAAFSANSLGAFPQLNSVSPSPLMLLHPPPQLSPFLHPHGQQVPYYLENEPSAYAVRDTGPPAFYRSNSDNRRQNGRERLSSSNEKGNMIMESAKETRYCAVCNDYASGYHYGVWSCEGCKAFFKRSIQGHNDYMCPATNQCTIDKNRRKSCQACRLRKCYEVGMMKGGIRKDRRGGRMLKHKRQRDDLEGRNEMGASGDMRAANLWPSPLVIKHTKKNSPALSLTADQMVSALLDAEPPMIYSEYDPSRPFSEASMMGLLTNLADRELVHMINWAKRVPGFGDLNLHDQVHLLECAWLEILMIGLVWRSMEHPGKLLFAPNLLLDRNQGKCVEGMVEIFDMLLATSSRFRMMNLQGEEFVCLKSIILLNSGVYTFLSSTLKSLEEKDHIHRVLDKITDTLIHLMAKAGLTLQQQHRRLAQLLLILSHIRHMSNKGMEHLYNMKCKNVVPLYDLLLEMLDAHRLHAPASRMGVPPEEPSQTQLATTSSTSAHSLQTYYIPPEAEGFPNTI

SMILES: CCc1cc2cc(OC(C)=O)ccc2c2cc3ccc(OC(C)=O)cc3n12
- RBA [1]: 1.5
- T/C (MCF7 [2]): 5%
- T/C (MDA-MB-231 [3]): 8%
- T/C (MCF7 [4]): 3%
- RBA [5]: 0.01
- RBA (Bos taurus): < 0.01
- T/C (MDA-MB-231 [6]): 7%
- T/C (MDA-MB-231 [7]): 3%
- T/C (MCF7 [8]): 70%
- T/C (MDA-MB-231 [9]): 80%
- T/C (MCF7 [10]): 75%

SMILES: CCC1Cn2c(cc3cc(OC(C)=O)ccc32)-c2ccc(OC(C)=O)cc21 (stereo unspecified)
- Effect [11]: 16.8
- RBA [1]: 2.5
- Effect [12]: 21.5
- T/C (MCF7 [2]): 31%
- Effect [13]: 42.5
- T/C (MDA-MB-231 [3]): 88%
- RBA [5]: < 0.01
- RBA (Bos taurus): < 0.01
- Effect [14]: 42.7
- T/C (MCF7 [15]): 97%
- T/C (MDA-MB-231 [6]): 90%
- T/C (MDA-MB-231 [16]): 45%
- Effect [17]: 50.9
- T/C (MDA-MB-231 [7]): 25%
- inhibition [18]: 23.3%
- T/C (MCF7 [19]): 95%
- inhibition [20]: 22.4%
- Effect [21]: 44.1
- inhibition [22]: 18.7%
- T/C (MCF7 [23]): 7%
- Effect [24]: 24.1
- Effect [25]: 46.1

SMILES: CC(=O)Oc1ccc2c(c1)CCn1c-2cc2ccc(OC(C)=O)cc21
- RBA [1]: 0.16
- RBA [5]: 0.2
- RBA (Bos taurus): 0.01
